According to ChEMBL document CHEMBL3817742, “Structural Basis for the Selective Binding of Inhibitors to 6-Hydroxymethyl-7,8-dihydropterin Pyrophosphokinase from Staphylococcus aureus and Escherichia coli” (J Med Chem, 2016):
Calls of active or inactive are those of the source. The rule behind the calls is not given here.

Tests used:
[1] = target: T1, 2-amino-4-hydroxy-6-hydroxymethyldihydropteridin e pyrophosphokinase (Staphylococcus aureus, UniProt X5EH84); assay: Binding affinity to biotinylated Staphylococcus aureus HPPK in presence of 1 mM ATP by SPR assay
T1 sequence (X5EH84 whole entry): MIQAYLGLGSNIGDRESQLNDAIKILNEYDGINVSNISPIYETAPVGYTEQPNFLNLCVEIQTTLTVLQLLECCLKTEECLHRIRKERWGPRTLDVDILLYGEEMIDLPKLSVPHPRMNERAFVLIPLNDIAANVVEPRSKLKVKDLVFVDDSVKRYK
In short: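 Enzyme minimally biotinylated via maleimide-activated biotin, captured on streptavidin chip (~3800 RU). 3-fold serial dilutions, top concentration between 3 and 300 μM; 60 s contact at 30 μL·min−1, 60 s dissociation; duplicate or more; double-referenced, globally fitted where limited.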

[2] = target: T2, 2-amino-4-hydroxy-6-hydroxymethyldihydropteridine pyrophosphokinase (Escherichia coli (strain K12), UniProt P26281); assay: Binding affinity to biotinylated Escherichia coli HPPK expressed in Escherichia coli BL21 (DE3) in presence of 1 mM ATP by SPR assay
T2 sequence (P26281 whole entry): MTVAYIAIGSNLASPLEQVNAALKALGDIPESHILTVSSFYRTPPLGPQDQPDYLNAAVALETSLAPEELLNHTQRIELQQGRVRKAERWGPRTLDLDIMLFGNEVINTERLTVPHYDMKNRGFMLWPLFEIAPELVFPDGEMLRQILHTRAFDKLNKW
In short: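 N-terminal His6/TEV-cleavable construct expressed in E. coli BL21(DE3), Ni-NTA purified, His-tag cleaved, then size exclusion. Minimally biotinylated via NHS-activated biotin and captured on streptavidin chip (~4900 RU). Analytes in 3-fold serial dilutions, duplicate or more; sensorgrams solvent-corrected, double-referenced.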

[3] = target: T3, 2-amino-4-hydroxy-6-hydroxymethyldihydropteridin e pyrophosphokinase (Staphylococcus aureus) (UniProt X5EH84); assay: Binding affinity to AMPCPP-loaded and 15N/13C-labeled Staphylococcus aureus HPPK assessed a induction of 1H-15N chemical shift perturbations by 2D 15N-FAST-HSQC NMR spectrscopy
T3 sequence (whole entry): T1 sequence (X5EH84 whole entry)

[4] = target: T3, 2-amino-4-hydroxy-6-hydroxymethyldihydropteridin e pyrophosphokinase (Staphylococcus aureus); assay: Binding affinity to AMPCPP-loaded and 15N/13C-labeled Staphylococcus aureus HPPK assessed a induction of chemical shift changes in 15N HSQC spectra by HNCA triple resonance 3D NMR spectroscopy

SMILES	Kd [1]	Kd [2]	Activity [3]	Activity [4]
Nc1nc2[nH]c(SCCC3OCCCO3)nc2c(=O)[nH]1	7.9 µM	23.3 µM	–	–
CCN(CC)C(=O)CSc1nc2c(=O)[nH]c(N)nc2[nH]1	11 µM	74.2 µM	–	–
CNC(=O)CSc1nc2c(=O)[nH]c(N)nc2[nH]1	8.8 µM	50 µM	–	–
Nc1nc2[nH]c(S)nc2c(=O)[nH]1	–	160 µM	–	–
Nc1nc2[nH]c(SCC(O)C(F)(F)F)nc2c(=O)[nH]1 (stereo not drawn)	3.6 µM	97 µM	–	–
Nc1nc2[nH]c(SCc3cc(C(F)(F)F)cc(C(F)(F)F)c3)nc2c(=O)[nH]1	1.2 µM	–	–	–
Nc1nc2[nH]c(SCC(O)CO)nc2c(=O)[nH]1 (stereo not drawn)	13.4 µM	82 µM	–	–
Nc1nc2[nH]c(SCC(=O)c3ccc(Br)cc3)nc2c(=O)[nH]1	0.57 µM	0.7 µM	–	–
N#Cc1ccc(CSc2nc3nc(N)[nH]c(=O)c3[nH]2)cc1	–	–	Active	Active
Nc1nc2[nH]c(SCCO)nc2c(=O)[nH]1	7.6 µM	89.2 µM	–	–
Nc1nc2[nH]c(SCc3ccc(OC(F)(F)F)cc3)nc2c(=O)[nH]1	2.1 µM	5.2 µM	–	–
CC(C)CNC(=O)CSc1nc2c(=O)[nH]c(N)nc2[nH]1	13 µM	59.4 µM	–	–
COc1ccc(CSc2nc3c(=O)[nH]c(N)nc3[nH]2)c(F)c1	0.3 µM	0.95 µM	–	–
Nc1nc2[nH]c(SCCN3CCCC3=O)nc2c(=O)[nH]1	7.9 µM	–	–	–
Nc1nc(O)c2[nH]c(SCc3ccc(Cl)cc3)nc2n1	1.24 µM	4.3 µM	–	–
N#Cc1ccc(CSc2nc3c(=O)[nH]c(N)nc3[nH]2)c(F)c1	0.59 µM	2.7 µM	Active	Active
COCCSc1nc2c(=O)[nH]c(N)nc2[nH]1	2.76 µM	52 µM	–	–
Nc1nc2[nH]c(SCCCO)nc2c(=O)[nH]1	4.6 µM	68 µM	–	–
COc1ccc(C(=O)CSc2nc3nc(N)[nH]c(=O)c3[nH]2)cc1	–	–	Active	–
CN(C)C(=O)CSc1nc2c(=O)[nH]c(N)nc2[nH]1	1.5 µM	53 µM	–	–
CCN(C)C(=O)C(C)Sc1nc2c(=O)[nH]c(N)nc2[nH]1 (stereo not drawn)	46 µM	120 µM	–	–

The next lines start with the values.

Kd [1]	Kd [2]	Activity [3]	Activity [4]	SMILES
0.54 µM	5.7 µM	–	–	Nc1nc2[nH]c(SCc3ccccc3[N+](=O)[O-])nc2c(=O)[nH]1
2.3 µM	6.9 µM	–	–	Cc1cc(C)cc(CSc2nc3c(=O)[nH]c(N)nc3[nH]2)c1
0.3 µM	3.9 µM	–	–	Nc1nc2[nH]c(SCc3ccc(F)cc3)nc2c(=O)[nH]1
1.4 µM	5.8 µM	–	–	Nc1nc2[nH]c(SCc3cccc([N+](=O)[O-])c3)nc2c(=O)[nH]1
0.29 µM	2 µM	–	–	Nc1nc2[nH]c(SCc3ccc(F)c(F)c3)nc2c(=O)[nH]1
3.1 µM	7.1 µM	–	–	Nc1nc2[nH]c(SCc3cccc(Br)c3)nc2c(=O)[nH]1
0.26 µM	1.4 µM	–	–	Nc1nc2[nH]c(SCc3ccc(F)cc3F)nc2c(=O)[nH]1
0.51 µM	23 µM	–	–	N#Cc1ccccc1CSc1nc2c(=O)[nH]c(N)nc2[nH]1
–	–	Active	–	Nc1nc2[nH]c(SCc3ccccc3F)nc2c(=O)[nH]1
0.95 µM	2.13 µM	–	–	Nc1nc2[nH]c(SCc3ccc(Br)cc3)nc2c(=O)[nH]1
3.6 µM	10.1 µM	–	–	Cc1cc(CSc2nc3c(=O)[nH]c(N)nc3[nH]2)ccc1F
1.7 µM	12.6 µM	–	–	Cc1ccc(C)c(CSc2nc3c(=O)[nH]c(N)nc3[nH]2)c1
0.57 µM	1.7 µM	–	–	Nc1nc2[nH]c(SCc3cccc(Cl)c3)nc2c(=O)[nH]1
0.65 µM	1.8 µM	–	–	COc1cccc(CSc2nc3c(=O)[nH]c(N)nc3[nH]2)c1
–	–	Active	Active	Nc1nc2[nH]c(SCc3ccccc3)nc2c(=O)[nH]1
1.3 µM	–	–	–	Nc1nc2[nH]c(SCc3ccccc3Cl)nc2c(=O)[nH]1

Kd [1]	Kd [2]	Activity [3]	Activity [4]	SMILES
0.38 µM	1.7 µM	–	–	Cc1cccc(CSc2nc3c(=O)[nH]c(N)nc3[nH]2)c1
1.61 µM	5.7 µM	–	–	Nc1nc2[nH]c(SCc3cccc(OC(F)(F)F)c3)nc2c(=O)[nH]1
0.22 µM	2.6 µM	–	–	Nc1nc2[nH]c(SCc3cccc(F)c3)nc2c(=O)[nH]1
2.6 µM	26 µM	–	–	Nc1nc2[nH]c(SCc3cccc(C(=O)O)c3)nc2c(=O)[nH]1
0.21 µM	0.965 µM	–	–	Cc1ccc(F)c(CSc2nc3c(=O)[nH]c(N)nc3[nH]2)c1
0.12 µM	1.76 µM	Active	Active	Nc1nc2[nH]c(SCc3c(F)cccc3F)nc2c(=O)[nH]1
0.47 µM	2.5 µM	–	–	Cc1ccccc1CSc1nc2c(=O)[nH]c(N)nc2[nH]1
0.52 µM	2.2 µM	–	–	COc1ccc(CSc2nc3c(=O)[nH]c(N)nc3[nH]2)cc1
2.1 µM	5.3 µM	–	–	N#Cc1cc(CSc2nc3c(=O)[nH]c(N)nc3[nH]2)ccc1F
1.5 µM	8.5 µM	–	–	Nc1nc2[nH]c(SCc3ccccc3Br)nc2c(=O)[nH]1
1.93 µM	–	–	–	Nc1nc2[nH]c(SCc3ccc(C(F)(F)F)cc3)nc2c(=O)[nH]1
1.97 µM	16.3 µM	–	–	Cc1cc(F)ccc1CSc1nc2c(=O)[nH]c(N)nc2[nH]1
0.841 µM	6.1 µM	–	–	Cc1cccc(CSc2nc3c(=O)[nH]c(N)nc3[nH]2)c1C
1.2 µM	38 µM	–	–	N#Cc1cc(F)ccc1CSc1nc2c(=O)[nH]c(N)nc2[nH]1
0.77 µM	3.5 µM	–	–	N#Cc1cccc(CSc2nc3c(=O)[nH]c(N)nc3[nH]2)c1
2.8 µM	10.7 µM	–	–	Cc1cccc(CSc2nc3c(=O)[nH]c(N)nc3[nH]2)c1F
